Compound activity: PubChem BioAssay, several laboratories
Runt-SMMHC FRET: inhibitors of RUNX1 Runt–CBFb-SMMHC binding, primary screen, biochemical, FRET, Cerulean-Runt, Venus-CBFb-SMMHC, uHTS; 0.74% of 220,000 active; inhibition, % at 20 µM; Cerulean-Runt/Venus-CBFb-SMMHC FRET ratio 530/480, 1 h;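 active = mean inhibition across duplicate retests at 20 µM reaching about 50%, limit read from the data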;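 note: 0% = DMSO wells and 100% = wells with excess untagged CBFb-SMMHC; inhibitors lower the FRET ratio by blocking Runt binding to CBFb-SMMHC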
EBV gp42 block: Epstein-Barr virus gp42 inhibitors, primary screen, biochemical, uHTS, fluorescence polarization | Fluorescence polarization binding assay, mP read-out | inhibition, % (tested at 21.74 µM) | 0.42% of 220,000 active; in the data active = inhibition above about 50%
MEX-5 binding: MEX-5 zinc finger RNA-binding disruptors – biochemical, C. elegans, fluorescence polarization, MLPCN library, primary screen; MEX-5/FITC-TCR2 RNA binding; hits give low values; activity score (negative = inhibition of binding), % at 10 µM; AID 1832, 2009; Zinc finger protein mex-5 (Caenorhabditis elegans), Q9XUB2; 0.38% of 300,000 active;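 active = inhibition past about -25% in most replicates, and total fluorescence under double the plate's negative control median, limit read from the data; inconclusive = replicates evenly split on the limit, or fluorescence at least double controls; inactive = too little inhibition in most replicates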;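 note: 0% = DMSO and -100% = 5 µM competing unlabeled TCR2 RNA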
RanGTP-Impb inh: inhibitors of RanGTP-importin-beta interaction, primary screen, biochemical, FRET, CFP-Ran, YFP-importin-beta, homogeneous | Ran GTPase (GTP-bound) - importin-beta complex | cell-free CFP-Ran/YFP-importin-beta FRET ratio | inhibition, % (test concentration not listed) | 1.1% of 300,000 active;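 active = more than half of the replicate wells show a fall in the fluorescence ratio signal beyond about 16%, limit read from the data, passing the limit was not always enough; inconclusive = exactly half of the replicate wells pass the set limit; inactive = fewer than half of replicates pass the limit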;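 note: 0% = DMSO wells and 100% = Ran loaded with GDP instead of GTP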
LANA-H2A inh: blockers of LANA interaction with H2A/H2B – biochemical, FP readout, HTS, primary screen; Protein LANA1 (Human herpesvirus 8 type P (isolate GK18)), Q9QR71; cell-free LANA-H2A/H2B peptide, fluorescence polarization; inhibition, % (no concentration beside the values); 0.6% of 320,000 active; in the data active = inhibition mostly above about 10%, no sharp cut-off; inactive = mostly below about 6.7%
Runt-CBFb FRET: inhibitors of RUNX1 Runt–CBFb binding, primary screen, biochemical, FRET, Cerulean-Runt, Venus-CBFb, uHTS; Runt-related transcription factor 1 (Homo sapiens) + Core-binding factor subunit beta …; Cerulean-Runt/Venus-CBFb FRET ratio 530/480, 1 h; inhibition, % at 20 µM; 0.46% of 220,000 active;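 active = inhibition over about 50% at 20 µM in the single-dose screen, limit read from the data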;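 note: 0% = DMSO wells and 100% = excess unlabeled CBFb competitor control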
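Schedule: protein complex preformed 1 h, compound exposure 1 h, room temperature, dark; test system: Cerulean-labeled Runt domain protein; amount: 100 nM per protein; buffer or medium: Tris 50 mM pH 7.5, KCl, K2SO4, 0.01% BSA; read-out: loss of energy transfer signal; detection: FRET fluorescence; controls: 5 µM unlabeled CBFb as full-inhibition high control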
* marks the source's active call; other numbers are inactive results; u = inconclusive; x = no result given; ! = not confirmed by another sample. Hits are enriched below; roughly 2.4% of the tested compounds scored in any of these assays.

SMILES | Runt-SMMHC FRET | EBV gp42 block | MEX-5 binding | RanGTP-Impb inh | LANA-H2A inh | Runt-CBFb FRET
Cc1ccc(S(=O)(=O)N2CCN(C(=O)CC(C)n3cncn3)CC2)cc1C (stereo not drawn) | x | x | -0.4 | -2.8 | 25.2* | x
CN(Cc1c(O)ccc2c1oc(=O)c1ccccc12)C1CCCCC1 | -34.9 | -13.1 | -14.9 | -4.3 | 1.3 | -8.6
COc1ccc(C(C)=O)cc1COc1ccc(-n2cnnn2)cc1 | -0.6 | -10.6 | 0.7 | -1.8 | 5.2 | 1.0
COCC(=O)N(Cc1cc2cccc(C)c2[nH]c1=O)c1ccccc1 | x | x | -5.0 | -1.7 | 1.2 | x
CC1CCCC(C)N1/N=C/c1ccc(C(=O)O)cc1 (stereo not drawn) | -0.6 | 3.3 | -0.8 | -3.6 | 0.6 | 1.0
COc1ccc(N2CC(C)Cn3c2nc2c3c(=O)n(CCc3ccccc3)c(=O)n2C)cc1 (stereo not drawn) | -1.0 | x | 0.5 | 40.5* | x | -4.4
COCCn1c(N)c(C#N)c2nc3ccccc3nc21 | 57.2* | -5.7 | 0.0 | 71.5* | -1.6 | 107.5*
CCCc1nnc(NS(=O)(=O)c2ccc(OC)cc2)s1 | -0.5 | -8.4 | -1.3 | 2.2 | 15.3* | -1.0
Cc1ccc(S(=O)(=O)Oc2ccc(C3C4=C(CCCC4=O)N(CCC(=O)O)C4=C3C(=O)CCC4)cc2Cl)cc1 | x | -13.7 | -1.5 | 128.5* | -0.2 | 4.9
CCN(CC)c1ccc2c(Cl)cc(=O)oc2c1 | -19.8 | -11.9 | -1.7 | 73.7* | 3.4 | 40.3
Cc1ccc(C)c(NC(=S)NNc2ccc(F)cc2F)c1 | x | x | 1.1 | 1.2 | 0.0 | x
Cc1cc(C)c[n+](C2=C([O-])c3ccccc3C(=O)/C2=N\S(=O)(=O)c2cccs2)c1 | -7.0 | -3.9 | 2.4 | -2.2 | -0.6 | 2.3
O=[N+]([O-])c1ccc(N=NN(CCO)CCO)cc1 | -1.3 | 4.5 | 1.0 | u | -3.1 | -1.4
CC1=Nc2ccccc2/C1=C/c1sc(=N)n(-c2nccs2)c1O | -112.1 | -105.4 | 4.9 | 22.6* | 1.1 | -42.1
CC1=[N+](C)N(c2ccccc2)C(=O)C1N=Cc1ccc(Cl)cc1 (stereo not drawn) | 1.9 | -12.7 | 0.2 | -0.4 | -1.3 | -2.5
COc1ccccc1NC(=O)c1ccc(CSc2ccccc2)o1 | x | x | 2.0 | 4.5 | 1.0 | x
COc1ccc2[nH]cc(CCNC(=O)Cc3ccc(F)cc3)c2c1 | x | x | -0.5 | 0.4 | -5.9 | x
C=CCn1c(C)c(C(C)=O)c(SC)nc1=S | -1.8 | -1.4 | -5.6 | 1.0 | -7.2 | 0.3
COc1ccc(CCn2c(=N)c(C(=O)NCCN3CCOCC3)cc3c(=O)n4ccccc4nc32)cc1OC | x | x | 1.1 | -0.6 | -4.9 | x
C=CCNC(=S)Nc1cc(Cl)ccc1OC | -4.3 | -12.5 | -39.6* | 2.2 | 0.9 | -1.8
COc1cc(CN2CCCCCC2)cc(OC)c1OC | x | x | 3.3 | -1.6 | 1.0 | x
COc1ccc(-c2nn(-c3ccccc3)cc2C(=O)NC2CCCCC2C)cc1 (stereo not drawn) | x | x | 0.0 | 3.8 | x | x
O=c1oc2ccccc2cc1-c1nc(-c2cccs2)cs1 | -128.9 | 112.5* | u | -85.1 | -0.3 | -24.4
Cc1ccc(Nc2nc3ccccc3c(=O)[nH]2)cc1C | -1.6 | -6.9 | -1.9 | -6.4 | -5.8 | -1.2
O=C(O)c1ccc(CS(=O)c2cccc(C(F)(F)F)c2)o1 (stereo not drawn) | -3.8 | -0.3 | 0.0 | -1.7 | 119.1* | x
SMILES | Runt-SMMHC FRET | EBV gp42 block | MEX-5 binding | RanGTP-Impb inh | LANA-H2A inh | Runt-CBFb FRET
COC(=O)c1ccc(S(=O)(=O)NC(C)(C)C)n1C | -0.9 | -5.0 | -2.3 | 2.7 | 0.7 | 0.8
CC(=O)N1CCc2c(sc(NC(=O)C3CCCN3S(=O)(=O)c3cccs3)c2C(N)=O)C1 (stereo not drawn) | x | x | -35.4* | -5.6 | 5.5 | x
CN(C)c1ccc(/C=C(\C#N)C(=O)Nc2nc3c(s2)CCN(Cc2ccccc2)C3)cc1 | -239.3 | 105.7* | -15.2 | -1.6 | -12.2 | -104.6
CN(CCc1ccccn1)C(=O)CCC1CCCN(C(=O)NC2CCCCC2)C1 (stereo not drawn) | 0.2 | -8.5 | 0.7 | 4.4 | -0.3 | 0.6
CCN1CCN(C(=O)c2cc3c(=O)n4ccccc4nc3s2)CC1 | x | x | 1.0 | 12.4 | -2.5 | x
Cn1c(=O)c(Nc2ccc(Cl)cc2)c2c3c(cccc31)C(=O)c1ccccc1-2 | -83.9 | 176.4* | -40.8* | -28.9 | 65.6* | -24.1
Cc1ccc(C2C(C(=O)c3ccco3)=C(O)C(=O)N2c2ncccn2)cc1 (stereo not drawn) | 0.7 | -10.2 | 1.8 | 1.6 | 4.4 | 0.4
CCN1CCc2nc(SCC(=O)Nc3ccc(OC)cc3)c(C#N)cc2C1 | 94.1* | -7.2 | -2.0 | u | -0.1 | 21.2
CCN1CCC(NC(=O)Nc2ccccc2C(=O)OC)CC1 | 2.2 | 3.3 | -0.4 | 0.4 | -2.4 | 1.7
CCOc1ccc(Br)cc1S(=O)(=O)Nc1cccc(S(=O)(=O)N(C)C)c1 | 3.2 | -2.9 | 0.4 | 0.2 | 0.3 | -0.2
CC(C)N1CCc2c(sc(NC(=O)c3ccco3)c2C(N)=O)C1 | x | x | -0.8 | 101.2* | 4.1 | x
O=C1c2cccc3cc([N+](=O)[O-])cc(c23)C(=O)N1/N=C/c1ccc(O)cc1O | -19.8 | 95.7* | 0.3 | 3.2 | -1.8 | -3.3
O=C(NC(=S)NCc1ccccc1)C1CC1 | -1.1 | -2.3 | -0.2 | -4.1 | 16.1* | -0.5
COc1ccccc1N(CC(=O)N/N=C/c1c(O)ccc2ccccc12)S(C)(=O)=O | 52.6* | -13.1 | -3.1 | 1.7 | -2.4 | 36.0
Cc1nc2ccc(S(=O)(=O)NCC(=O)NC(C)c3ccccc3)cc2s1 (stereo not drawn) | 0.1 | -6.1 | -0.8 | -2.8 | 1.5 | -2.1
CCn1c(CSc2nccn2C)nc2cc(C(=O)O)ccc21 | 53.3* | 71.6* | -18.7 | 0.3 | 2.2 | 17.8
Nc1cc2c3c(cccc3c1)C(=O)N(CCN1CCCC1)C2=O | -127.1 | 94.6* | -28.1* | -41.5 | 0.0 | -24.4
Cc1ncoc1C(=O)N1CCCC(C(=O)c2ccc(-c3ccccc3)cc2)C1 (stereo not drawn) | 0.1 | -9.1 | -1.1 | -0.3 | 2.3 | -3.7
CCCCn1c(=O)[nH]c2nc3cc(NC(C)=O)ccc3nc2c1=O | 22.5 | 78.5* | -11.9 | -11.8 | 0.3 | -98.9
COC(=O)CCC(=O)OC1(C)C(=O)C=C2C=C(c3ccsc3)OC=C2C1=O (stereo not drawn) | x | x | -41.2* | -8.4 | 1.9 | x
